Measurements: ChEMBL document CHEMBL1135910, “Beta-C-mannosides as selectin inhibitors” (J Med Chem, 2002)
pIC50: −log10 of the molar value.

Molecular target: Alpha-1-acid glycoprotein 1 (Homo sapiens, UniProt P02763)
Assay: Ability to inhibit the binding of E-selectin to human recombinant AGP (alpha-1 acid glycoprotein) in a E-selectin assay
Method in brief: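 ELISA read-out. Soluble E-selectin binding to human recombinant AGP bearing five sLex per molecule. Compounds screened at 5 mM, with percent inhibition recorded.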

Chain of Alpha-1-acid glycoprotein 1 (P02763 whole entry): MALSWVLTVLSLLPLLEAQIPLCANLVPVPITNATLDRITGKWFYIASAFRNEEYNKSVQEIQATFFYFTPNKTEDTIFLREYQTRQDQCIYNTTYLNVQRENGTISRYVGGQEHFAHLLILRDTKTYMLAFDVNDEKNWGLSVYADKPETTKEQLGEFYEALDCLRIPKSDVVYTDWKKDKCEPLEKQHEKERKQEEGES

Row | Inhibition [%] | pIC50 | Structure (SMILES)
1 | 45 |  | O=C(O)CC[C@H](NC(=O)CC1OC(CNC(=O)CC(=O)Nc2ccc(Cl)cc2Cl)C(O)C(O)C1O)C(=O)O (stereo not given in full)
2 | 42 |  | Cc1ccc(COc2ccsc2C(=O)NCC2OC(CC(=O)N[C@@H](CCC(=O)O)C(=O)O)C(O)C(O)C2O)cc1 (stereo not given in full)
3 |  | 2.30 | C[C@@H](NC(=O)c1ccccc1C(=O)NCC1OC(CC(=O)N[C@@H](CCC(=O)O)C(=O)O)C(O)C(O)C1O)c1ccccc1 (stereo not given in full)
4 | 43 |  | CC(C)(C)c1ccc(COc2ccsc2C(=O)NCC2OC(CC(=O)N[C@@H](CCC(=O)O)C(=O)O)C(O)C(O)C2O)cc1 (stereo not given in full)
5 |  | 2.10 | CC(=O)N[C@H]1[C@H]([C@H](O)[C@H](O)CO)O[C@@](O[C@H]2[C@@H](O)[C@@H](CO)O[C@@H](O[C@@H]([C@H](O[C@@H]3O[C@@H](C)[C@@H](O)[C@@H](O)[C@@H]3O)[C@H](C=O)NC(C)=O)[C@H](O)CO)[C@@H]2O)(C(=O)O)C[C@@H]1O [SIALYL LEWIS X]
